This is an account of results in article PMC7723568 (Annals of Translational Medicine, 2020).

In series [1] the test system is CD44v3–v10 over expressed HEK-293 cells. It is filed as binding, human. The settings on record: in words; 1×10^10 pfu/well, 37 °C, 1 h. The essentials: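 HEK-293 cells were transfected with a CD44v3–v10 plasmid or an empty plasmid, and assayed 48 h later. Candidate or unrelated phages (1×10^10 pfu/well) were bound for 1 h at 37 °C, then washed six times. Detection used goat anti-M13 (1:200), HRP secondary (1:5,000) and TMB, read at OD450. Selectivity = (ODpv – ODbv)/(ODpc – ODbc), with backgrounds from cells without phage. Triplicate, mean ± SD.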

In series [2] the test system is Recombinant CD44v3–v10 protein. As to the kind of experiment: Competitive inhibition ELISA on recombinant CD44v3–v10 protein. In kind it is binding, human. The settings on record: in words; CD44v3–v10 protein 1 µg/well; various peptide concentrations; n = 3. The essentials:
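Plates were coated with recombinant CD44v3–v10 protein (1 µg/well) and preincubated with candidate or control peptide at various concentrations. Candidate phage binding was then read by phage ELISA: goat anti-M13 (1:200), HRP secondary (1:5,000), TMB, OD450. Inhibition = 100% – 100%×(ODt – ODb)/(ODi – ODb), where ODb is wells lacking anti-M13 antibody.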
On the technique in general: In an ELISA, binding on a coated surface is turned into a signal by an enzyme label.

Series [3] has as its system SGC-7901 subcutaneous GC xenograft. Put plainly: In vivo fluorescence imaging of SGC-7901 xenograft models. Further details: species or system BALB/c-nu/nu mice. The settings on record: FITC labeled, 1 µg/g body weight, tail vein. The essentials: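 Male BALB/c nude mice (4–5 weeks, 20–25 g) received 5×10^6 SGC-7901 cells subcutaneously in the axilla, and tumours grew about 3 weeks to 1 cm3. Mice were randomised to two groups of ten. Each group received FITC-peptide probe or FITC-scrambled peptide, 1 µg/g via the tail vein. Under isoflurane, five mice per group were imaged every half hour until the probe was excreted. Signal was expressed as (p/sec/cm2/sr)/(µW/cm2), mean ± SE.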

The test system of series [4] is excised tumor and organs (liver, stomach, kidney, lung, heart) of SGC-7901 xenograft mice. As to the kind of experiment: Biodistribution: fluorescence imaging of excised tumor and organs. The following applies: FITC labeled, 1 µg/g, i.v., 3 h after injection. It is filed as in vivo, BALB/c-nu/nu mice.
A further series deals with CD44v3–v10 protein (Homo sapiens, UniProt P16070). Put plainly: Binding affinity to CD44v3–v10 protein. In short, it runs like this:
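Biotin-labelled peptide at a range of concentrations was incubated with immobilised recombinant CD44v3–v10 protein, with BSA as the comparison surface. Bound peptide was read as OD values, as in the competitive ELISA. Kd came from fitted binding curves and Scatchard plots. A scrambled peptide was the control. Each point was measured three times, mean ± SD.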

For series [5], the system named is CD44v3–v10 over expressed HEK-293 cells. As to the kind of experiment: Immunofluorescence staining of CD44v3–v10 over expressed HEK-293 cells. In kind it is cell-based, human. The following applies: 5 µM rhodamine B-labeled peptide; GFP reporter. The essentials:
(§1)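 HEK-293 cells were grown in DMEM with 10% FBS and transfected 48 h beforehand with a GFP-reporter CD44v3–v10 plasmid or an empty plasmid. Cells were fixed in 4% paraformaldehyde and blocked in 3% BSA. They were then stained with 5 µM rhodamine B-labelled peptide, with scrambled peptide as control. Nuclei were stained with DAPI, and cells were imaged by fluorescence microscopy at ×400.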

Another series has as its system SGC-7901 cells. Put plainly: Immunofluorescence staining of SGC-7901 cells. In kind it is cell-based. The settings on record: 5 µM FITC-labeled peptide, 37 °C, 10 min, co-stained with anti-CD44v6 antibody. In short, it runs like this: (§2)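 Gastric cancer cells were grown in RPMI 1640 with 10% FBS and seeded on coverslips overnight. They were fixed in 4% paraformaldehyde and blocked in 3% BSA. Cells were labelled with monoclonal anti-CD44v6 (1:500, 1 h) and a Cy3 secondary, then with 5 µM FITC-peptide at 37 °C for 10 min. Nuclei were stained with DAPI; imaging was by fluorescence microscopy at ×400.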

Another series relates to MKN-28 cells. As to the kind of experiment: Immunofluorescence staining of MKN-28 cells. It is filed as cell-based. The settings on record: 5 µM FITC-labeled peptide, 37 °C, 10 min, co-stained with anti-CD44v6 antibody. In short, it runs like this:
as §2

For series [6], the system named is HEK-293 cells transfected with empty plasmids. Put plainly: Immunofluorescence staining of HEK-293 cells transfected with empty plasmid. It is filed as cell-based, human. The settings on record: 5 µM rhodamine B-labeled peptide; GFP reporter. In short, it runs like this: as §1
The test system of a further series is MKN-45 cells. As to the kind of experiment: Immunofluorescence staining of MKN-45 cells. It is filed as cell-based. The following applies: 5 µM FITC-labeled peptide, 37 °C, 10 min, co-stained with anti-CD44v6 antibody. The essentials:
as §2

“Also recorded” adds a separate entry of the source. Where no end group is shown, it is not given here.

CD44v3–v10 protein, sequence (P16070 21-699 isoform P16070-4 limits assumed): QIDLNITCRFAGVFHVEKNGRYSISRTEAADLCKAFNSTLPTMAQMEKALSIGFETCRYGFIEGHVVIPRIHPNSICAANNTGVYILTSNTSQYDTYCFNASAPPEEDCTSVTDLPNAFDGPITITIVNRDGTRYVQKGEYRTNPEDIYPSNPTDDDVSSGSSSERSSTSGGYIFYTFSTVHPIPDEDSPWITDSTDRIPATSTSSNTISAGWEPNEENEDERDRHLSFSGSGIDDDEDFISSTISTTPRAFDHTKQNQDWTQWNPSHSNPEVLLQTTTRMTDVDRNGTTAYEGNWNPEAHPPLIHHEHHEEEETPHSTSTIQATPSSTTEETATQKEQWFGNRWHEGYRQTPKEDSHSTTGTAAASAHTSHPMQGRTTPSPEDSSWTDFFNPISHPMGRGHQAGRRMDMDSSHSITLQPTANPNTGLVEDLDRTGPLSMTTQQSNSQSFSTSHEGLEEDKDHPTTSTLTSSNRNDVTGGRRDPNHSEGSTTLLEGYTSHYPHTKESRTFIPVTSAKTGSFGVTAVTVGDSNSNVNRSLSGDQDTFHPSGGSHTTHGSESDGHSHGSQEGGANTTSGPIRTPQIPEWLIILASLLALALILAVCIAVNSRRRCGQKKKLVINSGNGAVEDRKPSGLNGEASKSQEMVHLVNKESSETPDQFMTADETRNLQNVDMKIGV

As for ELTVMGYYPGMS [C3], the “Binding activity / affinity / selectivity ranking in phage ELISA” value in series [1] was “highest binding activity and frequency; also recorded: second highest selectivity; also recorded: highest affinity”.

Consider THMPSDPGMNLL [C1], for which, in series [1], the “Binding activity / affinity / selectivity ranking in phage ELISA” value was “highest binding activity and frequency; also recorded: considerable affinity”.

As for THMPSDPGMNLL, in series [2], the “Inhibition of candidate phage binding by displayed peptide” value is “dose-dependent manner”.

For the sequence ELTVMGYYPGMS [ELT, ELTVMGYYPGMS], the “Elimination (fluorescence signal four hours after injection)” value in series [3] (4 h) is recorded as “nearly undetectable”. For the same sequence, the “Time of top fluorescent intensity in tumor” value in [3] (n = 5) amounted to 3 h. In addition, in series [4], the “Distribution in liver and kidney” value is “distributed in liver and kidney”. Moreover, on CD44v3–v10 protein, binding was characterised by a dissociation constant (Kd) of 611 nM.

On to EHDNTGMLYSVD [control peptide], for which, in series [5], the “Fluorescent staining of CD44v3–v10 over expressed HEK-293” value is on record as “only background staining”. Also, in the series with SGC-7901 cells, the “Fluorescent staining of SGC-7901” value was “only background staining”. Besides, the “Fluorescent staining of MKN-28” value in the series on MKN-28 cells is recorded as “only background staining”. Moreover, the “Distribution in liver and kidney” value in series [4] is “distributed in liver and kidney”. Further, the “Strong fluorescence on excised tumor tissue (mice positive/total)” value in series [4] (five mice per group) is recorded as “not control group”. Besides, in series [6], the “Fluorescent staining of HEK-293 transfected with empty plasmid” value is given as “only background staining”. Also, the “Fluorescent staining of MKN-45” value with MKN-45 cells is given as “only background staining”.

Broadly, the Kd is the constant that tells how readily two partners part at equilibrium.
